Experimental data from ChEMBL document CHEMBL4513216, “Probing the Open Global Health Chemical Diversity Library for Multistage-Active Starting Points for Next-Generation Antimalarials” (ACS Infect Dis, 2020).

Assay: Toxicity liver stage against HepG2, at 10uM
Type: cell-based
Parameters: test concentration 10 uM, cell line HepG2-A16-CD81EGFP
Conditions: human, HepG2-A16-CD81EGFP cells; read-out: INHIBITION
Outline: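 Uninfected HepG2-A16-CD81EGFP cells, 3 × 10^3 per well, 1536-well, plated on prespotted compound at 10 μM final, parasite-free screening media added to match infected plates; puromycin 10 μM positive, DMSO 0.5% negative; run in parallel with 48 h PbLuc assay at 37 °C, 5% CO2; viability by CellTiter-Glo luminescence, normalized to controls.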

Row | SMILES | cytotoxicity at 10 µM [%]
1 | CC(C)(C)C1CC(=O)Nc2c1cnn2Cc1ccco1 (stereo unspecified) | -2.17
2 | Cn1nc(C2CCN(CC(=O)NC3CC3)CC2)n(-c2ccccc2)c1=O | -22.3
3 | O=C(NCc1cccs1)c1nc2c(o1)CN(c1ncccn1)C2 | -0.664
4 | COCCN1Cc2ccccc2C2(CCN(S(C)(=O)=O)CC2)C1 | 0.121
5 | COCCO[C@@H]1C[C@H]2CN(C(=O)c3cccnc3)CCN2C1 | -4.58
6 | COCc1nn(C(C)C)c2c1CCN(Cc1ccsc1)C2 | -4.51
7 | O=C(c1cccc(O)n1)N1CCC(O)(CN2CCC(F)(F)CC2)C1 (stereo unspecified) | 4.16
8 | CC(=O)N1CCC(c2nccnc2Nc2cnccn2)CC1 | 4.51
9 | CCc1cc(C(=O)N2CCCC2c2nc(C)c(CC)c(O)n2)on1 (stereo unspecified) | -14.2
10 | CC(=O)N1CCC(Oc2cccc(C#N)c2)CC1 | 6.35
11 | CC(=O)NCc1ccc(S(=O)(=O)NC(=O)c2ccc3c(c2)COC3)cc1 | 6.42
12 | CC(=O)N(C)CC(=O)NC(CC(C)C)c1cccs1 (stereo unspecified) | -1.49
13 | COc1nc(C)ccc1CNC(=O)NC(c1ncc(C)s1)C1CC1 (stereo unspecified) | -2.3
14 | Cc1cc(N(C)C)nc(N2CCCC2c2cccnc2)n1 (stereo unspecified) | -14.1
15 | O=C(CCNC(=O)NC1CCN(C2CC2)CC1)NCc1ccccc1 | -0.769
16 | COc1cc(C(=O)N2CCCC2CC(=O)c2cnn(C)c2)ccc1F (stereo unspecified) | -4.62
17 | CC1CCN(C(=O)NCCc2cc(F)ccc2F)C1 (stereo unspecified) | 0.154
18 | Cc1cc(NC(=O)CN2CCc3c(nc(C(C)C)n3C)C2)on1 | -3.17
19 | O=C(c1cccnc1)N1CCN(c2ccnc3ccsc23)CC1 | 5.77
20 | COc1ccccc1CC(C)(C)NC(=O)CC(F)(F)F | 6.08
21 | CC1CCN(CC(=O)NC(C#N)c2cnn(-c3ccccc3)c2)CC1 (stereo unspecified) | 0.724
22 | Cc1cc(C)c(C(=O)NCCNc2ncnc3ccccc23)c(=O)[nH]1 | 21
23 | OCC(O)CSCc1cn(-c2ccc(Cl)cc2)nn1 (stereo unspecified) | 3.2

Row | SMILES | cytotoxicity at 10 µM [%]
24 | CCc1nncn1CCNC(=O)Nc1ccc2c(c1)CCCO2 | 1.79
25 | O=C(NCCCOCC1CCCO1)c1cccnc1N1CCCC1 (stereo unspecified) | 12.4
26 | COCC1c2nnn(C)c2CCN1C(=O)Cc1ccccn1 (stereo unspecified) | -97.1
27 | CC(C)NC(=O)c1cc2c(s1)CCN2c1ncccn1 | -123
28 | CC[C@H](C)Nc1ncc(-c2cccc(NC(=O)CNC)c2)cn1 | -4.97
29 | Cc1cc(CN(C)C(C(=O)O)c2cccc(C(F)(F)F)c2)on1 (stereo unspecified) | -6.33
30 | CCCn1ccnc1CN1CCc2[nH]cnc2C1Cc1ccccc1 (stereo unspecified) | -15.8
31 | COc1cccc(CN2CCN(C(=O)Nc3nc(C)ns3)CC2=O)c1 | -3.05
32 | CCNc1ncc(C(=O)NC2COC3(CCCC3)C2)cn1 (stereo unspecified) | -4.53
33 | O=C(c1cccc(Cl)c1)N1CCCC(Nc2ccc(F)cc2)C1 (stereo unspecified) | -7.05
34 | CC(C)=CCC1(CO)CCCN(Cc2nccs2)C1 (stereo unspecified) | -1.23
35 | C[C@@H]1CN(CCC(=O)NCc2ccccc2Cl)C[C@@]1(O)C1CC1 | 2.75
36 | Cc1nc(C(C)C)sc1C(=O)N1CCN(C2CCSCC2)CC1 | 6.62
37 | CNS(=O)(=O)CCNC(=O)c1coc(COc2ccc(F)cc2)n1 | 0.975
38 | CCc1cnc(C)nc1NCCC(=O)N1CCC(C)CC1 | -0.384
39 | CCCn1cnnc1CN(C)C(=O)C1CCCN(C2CCN(C)CC2)C1 (stereo unspecified) | -6.58
40 | CSCCCN1CCCC(Cn2ccnc2)C1 (stereo unspecified) | 5.07
41 | CC(C)(C)c1ncc(C(=O)NCCNC(=O)c2ccco2)s1 | -1.98
42 | CN(C)c1ncccc1C(=O)N1CCCC1Cn1cccn1 (stereo unspecified) | -2.83
43 | O=C(N1CCCC1)N1Cc2nccn2CC(COc2cccnc2)C1 (stereo unspecified) | 0.997
44 | O=C(C[C@@H]1COC[C@H]2CN(Cc3ccc(F)cc3)C[C@@H]12)N1CCCC1 | 4.09
45 | CCN(C)c1ncnc2c1CCN(C(=O)N1CCCC1)CC2 | -6.9
46 | O=S1(=O)NCC2(CCN(c3ncccn3)CC2)COc2ccccc21 | -1.34
